Screens deposited in PubChem BioAssay by The Scripps Research Institute Molecular Screening Center.
OXTR agonist: human OXTR agonists, primary screen, fluorescence, CHO-OTR cells, Fluo-8 calcium. Oxytocin receptor (Homo sapiens), P30559. Fluo-8 calcium fluorescence; normalized: DMSO 0%, oxytocin 100%. activation, % at 3 µM. hit rate 0.32% among 320,000. AID 2435, 2010;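 active = activation above the mean of all tested compounds plus 3 SD, cutoff set per screening run, cut at about 20% in these data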;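 also: peak over basal fluorescence ratio from a 100 s FLIPR kinetic read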
OXTR potentiator: human OXTR potentiators, primary screen, fluorescence, CHO-OTR cells, Fluo-8 calcium; Fluo-8 calcium fluorescence, potentiator mode; 0% = oxytocin EC15, 100% = EC100; hit rate 0.061% among 320,000; activation, % at 3 µM; Oxytocin receptor (Homo sapiens), P30559;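 active = activation above that plate's cutoff, the mean activation of tested compounds plus 3 SD, cut at about 6.6% in these data, passing the limit was not always enough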;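 also: 100% uses oxytocin at 75 nM as the full agonist control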
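Dosing: Single dose, 3.0 µM nominal final compound concentration | Material: Human OTR in CHO cells | Technique: Kinetic Fluo-8 calcium fluorescence | Benchmarks: EC15 oxytocin alone as 0%, 75 nM oxytocin as 100% | Probe or stimulus: Oxytocin at about EC15, sub-maximal agonist stimulus | Incubation: Compound 6 min at room temperature before oxytocin, 100 s read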
CHO parental Ca: ATP-evoked calcium signal inhibitors, parental CHO, primary screen, counter-screen for OX1R antagonist project, cell-based, fluorescence, Fluo-8 calcium dye. inhibition, % at 5.6 µM. AID 463079, 2010. parental CHO-K1, ATP-induced calcium, Fluo-8 fluorescence. hit rate 0.63% among 330,000;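 active = inhibition above that plate's mean sample inhibition plus 3 SD, cut at about 26% in these data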;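 also: 0% = ATP-challenged DMSO wells and 100% = DMSO wells without ATP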
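Material: parental CHO cells / Compound: single nominal dose of 5.6 µM per compound / Signal: Fluo-8 fluorescence / Replicates: singlicate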
V1aR counter: agonists of human V1a receptor, primary screen, counter-screen for OXTR agonist project, fluorescence, CHO-V1R cells. hit rate 0.25% among 320,000. activation, % at 3 µM. AID 2797, 2010. Fluo-8 calcium fluorescence, agonist mode; 0% DMSO, 100% 3 nM vasopressin;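 active = activation above the mean activation of all tested compounds plus 3 SD, per screening run, cut at about 20% in these data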;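 also: signal is peak over basal fluorescence ratio across a 100 second FLIPR read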
OX1R antag-1: antagonists of human orexin 1 receptor (OX1R); Orexin/Hypocretin receptor type 1 (Homo sapiens), O43613; AID 485270, 2010; hit rate 1.8% among 330,000; inhibition, % at 6.6 µM; OX1R-expressing cells, FRET antagonist read-out; in the data active = inhibition mostly above about 38%, no sharp cut-off; inactive = mostly below about 40%;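 also: 0% = agonist challenge alone and 100% = reference antagonist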
Target sequence (O43613 whole entry, looked up): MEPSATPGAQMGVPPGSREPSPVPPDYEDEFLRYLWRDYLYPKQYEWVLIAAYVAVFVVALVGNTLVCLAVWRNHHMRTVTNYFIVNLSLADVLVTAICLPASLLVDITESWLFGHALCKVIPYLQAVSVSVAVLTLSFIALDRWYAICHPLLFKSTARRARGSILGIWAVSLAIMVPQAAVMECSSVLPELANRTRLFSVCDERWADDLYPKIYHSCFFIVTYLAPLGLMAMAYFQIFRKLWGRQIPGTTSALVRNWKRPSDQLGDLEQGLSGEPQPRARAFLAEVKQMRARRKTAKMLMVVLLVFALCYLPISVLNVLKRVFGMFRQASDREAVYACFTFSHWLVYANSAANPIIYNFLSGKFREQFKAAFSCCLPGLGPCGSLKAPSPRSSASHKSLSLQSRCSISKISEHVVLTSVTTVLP
OX1R antag-2: OX1R (HCRTR1) antagonists, primary screen, fluorescence, CHO/OX1R cells, Fluo-8 calcium, orexin A; Orexin/Hypocretin receptor type 1 (Homo sapiens), O43613; Fluo-8 calcium fluorescence; inhibition, % at 5 µM; hit rate 0.43% among 330,000; AID 434989, 2010;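 active = inhibition above its plate's threshold, mean inhibition of all tested compounds on the plate plus 3 SD, cut at about 37% in these data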;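 also: 0% = orexin A challenge wells and 100% = SB-334867-A antagonist wells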
Numbers without * were called inactive; . = no result shown. A selection: hits, their analogues and other compounds. The true share with any hit is near 2.6%.

SMILES	OXTR agonist	OXTR potentiator	CHO parental Ca	V1aR counter	OX1R antag-1	OX1R antag-2
CCOC(=O)C1CCCN(S(=O)(=O)c2ccc(S(=O)(=O)N3CCCC3)cc2)C1 (centres undefined)	8.6	-18.4	36.9*	7.2	35.6	10.2
CCCCNC(=O)COC(=O)CNC(=O)c1cc(Cl)cc([N+](=O)[O-])c1	-0.6	-3.6	-8.8	-0.4	76.8*	-8.6
O=C(CN(c1cccc(C(F)(F)F)c1)S(=O)(=O)c1ccc(Cl)c([N+](=O)[O-])c1)NCc1ccccc1	-0.8	-6.3	17.0	0.0	20.4	21.5
C/C(=N\Nc1nc(-c2ccccc2)cs1)c1cccs1	0.3	4.5	-15.6	1.5	8.0	-9.2
Cc1cc(Cn2ccnc2)c(C)c([N+](=O)[O-])c1Cn1ccnc1	0.8	-4.5	-1.1	0.1	0.9	-14.7
COCCNC(=O)CCn1nc(-c2ccc(C)cc2)ccc1=O	-1.1	-4.3	-10.5	-0.2	5.5	-16.7
COc1cc2ccccc2cc1C(=O)Nc1nccs1	0.1	-5.3	-22.2	0.5	63.8*	-9.2
CCCCSc1nc(C)cc(SCC(=O)N/N=C/c2cccc(OC)c2O)n1	6.6	-23.4	34.2*	7.1	69.8	57.0*
O=C(Nc1ccccc1F)c1ccc(-c2cccc([N+](=O)[O-])c2)o1	-1.2	-2.9	-11.3	-0.7	64.1*	-21.7
Clc1ccc(COn2c(-c3ccccc3)nc3ccccc32)cc1	0.9	-5.2	-8.2	1.7	54.3*	-5.3
COC(=O)C1(c2ccccc2)NC(c2cccs2)C2C(=O)N(c3ccccc3)C(=O)C21 (centres undefined)	23.2*	-19.4	-33.5	20.9*	-19.2	-46.9
COc1ccc(C(CNC(=O)c2ccc(S(=O)(=O)N3CC(C)CC(C)C3)cc2)N(C)C)cc1 (centres undefined)	9.6	-10.6	-9.8	3.7	8.5	-14.2
CC1(C)CCN2CCC(C)(C)c3c(O)ccc1c32	24.7*	-11.3	38.4*	28.2*	14.4	40.5*
O=C(Nc1cc(S(=O)(=O)N2CCOCC2)ccc1Cl)c1ccncc1	1.1	-2.3	-25.8	0.8	3.3	-4.8
CCc1ccccc1NC(=O)CN(C)C(=O)c1cccc(S(=O)(=O)N2CCCCCC2)c1	1.0	-1.4	-21.4	0.5	4.6	-19.0
Cc1cc(C)cc(NC(=S)N2CCN(c3ncc(C(F)(F)F)cc3Cl)CC2)c1	-1.4	-0.8	-25.1	0.2	4.0	-0.8
Cc1csc2c(N3CCN(C(=O)c4ccc(C(C)(C)C)cc4)CC3)ncnc12	2.1	-13.4	36.9*	8.2	17.9	27.4
CN(Cc1ccco1)S(=O)(=O)c1nnc(NC(=O)c2cccc(Cl)c2)s1	3.3	-5.2	29.3*	8.4	27.5	-3.6
COc1ccc(-c2csc(NC(C)=O)n2)cc1OC	-0.8	1.4	6.8	0.3	12.2	-14.7
COc1ccc(C)cc1NC(=O)C1CCCN(S(=O)(=O)c2cccs2)C1 (centres undefined)	0.3	1.2	-21.1	1.7	36.7*	-12.6
CC(Oc1ccc(Br)cc1)C(=O)O/N=C(\N)c1ccncc1 (centres undefined)	0.9	-6.2	-16.2	3.4	12.1	-15.7
NC(=O)c1ccc(C(=O)c2ccc([N+](=O)[O-])cc2)cc1	0.3	-2.3	-10.8	0.9	70.2*	-3.9
COc1ccc(OC)c(Nc2ccc(C(=O)O)cc2[N+](=O)[O-])c1	-0.7	1.0	-2.7	0.0	33.1	7.6
O=c1cc(C(F)(F)F)[nH]c2c(C(F)(F)F)cccc12	15.7	-18.9	8.1	14.0	67.0*	0.3
O=C(CN1c2cccc3cccc(c23)S1(=O)=O)N1CCOCC1	1.1	-1.6	-7.2	-0.2	19.6	-15.9
SMILES	OXTR agonist	OXTR potentiator	CHO parental Ca	V1aR counter	OX1R antag-1	OX1R antag-2
COc1ccccc1C(=O)Nc1nc2cc3c(cc2s1)OCO3	0.9	-4.2	-7.6	0.0	23.1	-11.0
COc1cc(C(=O)NNC(=S)NC(=O)c2ccc3c(c2)OCO3)cc(OC)c1OC	7.8	-4.9	-13.0	0.2	17.2	-33.3
Cc1ccc(N2C(=O)c3ccc(C(=O)N4CCN(Cc5ccccc5)CC4)cc3C2=O)cc1	30.2*	-9.6	15.3	39.9*	13.3	16.9
CC(C)C1C(C#N)=C(N)Oc2n[nH]c(-c3cccs3)c21 (centres undefined)	-0.9	-12.4	-12.4	0.9	12.9	-4.9
Cc1ccc(C)c(S(=O)(=O)N2CCCCC2CCNC(=O)C(=O)NC2CC2)c1 (centres undefined)	-2.2	-1.5	-17.8	-1.2	34.9*	-5.0
O=C(Nc1ccccc1F)c1ccc(CNS(=O)(=O)c2cccc(C(F)(F)F)c2)cc1	0.8	-15.4	69.2*	2.4	5.9	-13.8
N#CC1=C(SCC(=O)Nc2cccc3cccnc23)NC(=O)C(C#N)C12CCCCC2 (centres undefined)	8.6	-11.7	-8.7	4.2	39.5*	-1.3
COc1ccc(S(=O)(=O)N2CCCC2CNC(=O)C(=O)NCCc2ccccc2)cc1 (centres undefined)	-0.9	-11.5	-16.2	1.0	39.2*	-8.4
CC1Sc2ccc(S(=O)(=O)N3CCC(C(=O)Nc4cccc(Cl)c4)CC3)cc2NC1=O (centres undefined)	3.5	-6.0	57.9*	6.1	14.0	29.8
Cc1ccc(NC(=O)Nc2cccc([N+](=O)[O-])c2)cc1F	15.9	-12.8	8.5	7.9	35.9	14.8
O=C(Nc1ccncc1)c1ccc2c(c1)S(=O)(=O)c1ccccc1C2=O	10.1	-16.0	0.3	8.1	75.1*	-10.5
Cc1cn([C@@H](CCCCNC(=O)OC(C)(C)C)C(=O)NCCCCCCCCCCC(=O)N2CCN(C(=O)OC(C)(C)C)CC2)nn1	1.8	-20.7	60.6*	6.9	61.4*	36.2
CC(C)C(=O)N(c1cc2sc(=O)oc2c2ccccc12)S(=O)(=O)c1cccs1	0.2	-1.7	87.2*	0.2	37.7	67.7*
COc1cccc(NC(=O)Cn2c3ccccc3c3nc4n(c(=O)c32)CCCS4)c1	0.6	3.9	-31.2	1.8	36.8*	0.0
N#C/C(=C/c1ccc(Sc2nc3ccccc3[nH]2)o1)c1ccccc1F	6.3	-10.0	-6.3	6.2	52.5*	17.6
O=[N+]([O-])c1cccc(NC(=S)Nc2nc(-c3ccccc3Cl)cs2)c1	10.0	-15.7	64.3*	9.3	31.1	31.2
CCN(CC)S(=O)(=O)c1ccc(N2CCN(c3cccc(OC)c3)CC2)c([N+](=O)[O-])c1	1.5	-9.7	-7.0	2.2	10.9	-11.3
O=C(Nc1nc(-c2ccccc2)cs1)c1ccc2c(=O)n3c(nc2c1)CCCCC3	2.2	-15.4	15.3	6.0	51.1*	21.4
